Experimental data published in ChEMBL document CHEMBL1134337, “Behavioral approach to nondyskinetic dopamine antagonists: identification of seroquel” (J Med Chem, 2001).

Assays:
[1] = Number of animals showing dyskinesias was determined in haloperidol sensitized 2 cebus monkeys after (po) administration of 20 mg/kg; format: functional
Summary of the method: (§1)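 Adult female and male Cebus monkeys sensitized with oral haloperidol 1 mg/kg once per week until dyskinetic reactions occurred. Test drug given orally (2 mL/kg) in 0.5% w/w hydroxypropylmethylcellulose with 0.1% w/w Tween 80 in distilled water, at least 2 weeks between treatments. Two observers watched continuously for 6-7 h, recording reaction type and severity every 30 min. Score is monkeys with dyskinesias/monkeys tested.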

[2] = Number of animals showing dyskinesias was determined in haloperidol sensitized 2 cebus monkeys after (po) administration of 40 mg/kg; format: functional; summary of the method: as §1
[3] = Number of animals showing dyskinesias was determined in haloperidol sensitized 2 cebus monkeys after (po) administration of 80 mg/kg; format: functional; summary of the method: as §1
D(2) dopamine receptor = D(2) dopamine receptor (Rattus norvegicus, UniProt P61169); assay: Inhibition of spiropiperidone binding at dopamine receptor D2 of rat.
Mus musculus [4] = assay: Antagonism of apomorphine induced climbing was determined in female swiss -Wbster mice after (ip) administration of 20 mg/kg; format: functional
Summary of the method: (§2)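 Female Swiss-Webster mice (about 20 g) were fasted about 24 h, then given test compound or vehicle ip or po (N = 20 per group). Vehicle was 0.5% w/w hydroxypropylmethylcellulose with 0.1% w/w Tween 80 in water. After 30 min, mice received apomorphine HCl 1.25 mg/kg sc. At 13 min, each mouse was watched for 1 min; score was mean of highest and lowest rung of 27. Groups were compared with vehicle by Student's t-test.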

Mus musculus [5] = assay: Antagonism of apomorphine induced climbing was determined in female swiss -Wbster mice after (ip) administration of 40 mg/kg; format: functional; summary of the method: as §2
Mus musculus [6] = assay: Antagonism of apomorphine induced climbing was determined in female swiss -Wbster mice after (ip) administration of 80 mg/kg; format: functional; summary of the method: as §2
Mus musculus [7] = assay: Antagonism of apomorphine induced climbing was determined in female swiss -Wbster mice after (po) administration of 40 mg/kg; format: functional; summary of the method: as §2
Mus musculus [8] = assay: Antagonism of apomorphine induced climbing was determined in female swiss -Wbster mice after (po) administration of 80 mg/kg; format: functional; summary of the method: as §2
Mus musculus [9] = assay: Antagonism of apomorphine induced swimming was determined in female swiss -Wbster mice after (po) administration of 40 mg/kg; format: functional
Mus musculus [10] = assay: Antagonism of apomorphine induced swimming was determined in female swiss -Wbster mice after (po) administration of 80 mg/kg; format: functional
[11] = Number of animals showing dyskinesias was determined in haloperidol sensitized 3 cebus monkeys after (po) administration of 80 mg/kg; format: functional; details: dose 10 mg/kg; in the assay text read “10 mg/kg” for “80 mg/kg”; summary of the method: as §1
Mus musculus [12] = assay: Antagonism of apomorphine induced climbing was determined in female swiss -Webster mice after (ip) administration of 10 mg/kg; format: functional; summary of the method: as §2
Mus musculus [13] = assay: Antagonism of apomorphine induced climbing was determined in female swiss -Webster mice after (ip) administration of 2.5 mg/kg; format: functional; summary of the method: as §2
Mus musculus [14] = assay: Antagonism of apomorphine induced climbing was determined in female swiss -Webster mice after (ip) administration of 20 mg/kg; format: functional; summary of the method: as §2
Mus musculus [15] = assay: Antagonism of apomorphine induced climbing was determined in female swiss -Webster mice after (ip) administration of 5 mg/kg; format: functional; summary of the method: as §2
Mus musculus [16] = assay: Antagonism of apomorphine induced swimming was determined in female swiss -Wbster mice after (po) administration of 10 mg/kg; format: functional
Mus musculus [17] = assay: Antagonism of apomorphine induced swimming was determined in female swiss -Wbster mice after (po) administration of 2.5 mg/kg; format: functional
Mus musculus [18] = assay: Antagonism of apomorphine induced swimming was determined in female swiss -Wbster mice after (po) administration of 20 mg/kg; format: functional
Mus musculus [19] = assay: Antagonism of apomorphine induced swimming was determined in female swiss -Wbster mice after (po) administration of 5 mg/kg; format: functional
Mus musculus [20] = assay: Antagonism of apomorphine induced climbing was determined in female swiss -Webster mice after (ip) administration of 40 mg/kg; format: functional; summary of the method: as §2
Mus musculus [21] = assay: Antagonism of apomorphine induced climbing was determined in female swiss -Webster mice after (ip) administration of 80 mg/kg; format: functional; summary of the method: as §2
[22] = biological target: D(2) dopamine receptor (Rattus norvegicus) (UniProt P61169); assay: Binding affinity at dopamine receptor D2 from rat by spiropiperidone displacement.
Summary of the method: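 D2 receptor binding was read as % displacement of spiropiperidone, with test compound at 1000 nM unless stated otherwise. IC50 values used at least five concentrations per compound in triplicate. Each value is the mean of two replicate experiments differing by 5% or less.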

Mus musculus [23] = assay: Antagonism of apomorphine induced swimming was determined in female swiss -Wbster mice after (ip) administration of 40 mg/kg; format: functional
Mus musculus [24] = assay: Antagonism of apomorphine induced swimming was determined in female swiss -Wbster mice after (ip) administration of 80 mg/kg; format: functional
Mus musculus [25] = assay: Antagonism of apomorphine induced climbing was determined in female swiss -Wbster mice after (ip) administration of 10 mg/kg; format: functional; summary of the method: as §2
Mus musculus [26] = assay: Antagonism of apomorphine induced climbing was determined in female swiss -Webster mice after (po) administration of 20 mg/kg; format: functional; summary of the method: as §2
Mus musculus [27] = assay: Antagonism of apomorphine induced climbing was determined in female swiss -Webster mice after (po) administration of 5 mg/kg; format: functional; summary of the method: as §2
Mus musculus [28] = assay: Antagonism of apomorphine induced climbing was determined in female swiss -Webster mice after (p.o.) +SKF525A administration of 10 mg/kg; format: functional; details: route oral; summary of the method: as §2
Mus musculus [29] = assay: Antagonism of apomorphine induced climbing was determined in female swiss -Webster mice after (p.o.) +SKF525A administration of 20 mg/kg; format: functional; details: route oral; summary of the method: as §2
Mus musculus [30] = assay: Antagonism of apomorphine induced climbing was determined in female swiss -Webster mice after (p.o.) +SKF525A administration of 5 mg/kg; format: functional; details: route oral; summary of the method: as §2
Mus musculus [31] = assay: Antagonism of apomorphine induced climbing was determined in female swiss -Webster mice after (po) administration of 10 mg/kg; format: functional; summary of the method: as §2
[32] = Number of animals showing dyskinesias was determined in haloperidol sensitized 4 cebus monkeys after (po) administration of 40 mg/kg; format: functional; summary of the method: as §1
Mus musculus [33] = assay: Antagonism of apomorphine induced swimming was determined in female swiss -Webster mice after (ip) administration of 20 mg/kg; format: functional
Mus musculus [34] = assay: Antagonism of apomorphine induced swimming was determined in female swiss -Webster mice after (ip) administration of 40 mg/kg; format: functional
Mus musculus [35] = assay: Antagonism of apomorphine induced swimming was determined in female swiss -Webster mice after (ip) administration of 80 mg/kg; format: functional

D(2) dopamine receptor (Rattus norvegicus), sequence (P61169 whole entry): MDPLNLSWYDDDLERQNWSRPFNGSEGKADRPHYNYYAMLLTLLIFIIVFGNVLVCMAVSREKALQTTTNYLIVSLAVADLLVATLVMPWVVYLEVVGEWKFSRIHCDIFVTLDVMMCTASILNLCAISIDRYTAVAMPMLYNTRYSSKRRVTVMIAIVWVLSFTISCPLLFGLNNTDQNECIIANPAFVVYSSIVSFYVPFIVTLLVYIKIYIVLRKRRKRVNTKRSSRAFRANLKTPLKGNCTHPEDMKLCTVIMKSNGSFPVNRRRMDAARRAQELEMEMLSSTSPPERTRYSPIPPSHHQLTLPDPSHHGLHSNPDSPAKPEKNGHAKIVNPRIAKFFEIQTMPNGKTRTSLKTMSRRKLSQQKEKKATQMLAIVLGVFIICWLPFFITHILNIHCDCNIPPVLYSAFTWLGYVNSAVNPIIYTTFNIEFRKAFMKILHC
D(2) dopamine receptor, sequence (P61169 whole entry): as above

Molecule OCCOCCN1CCN(C2=Nc3cc(Cl)ccc3Cc3ccccc32)CC1 has a No of monkeys [1] of 0, a No of monkeys [2] of 0 and a No of monkeys [3] of 0. For the same molecule, the IC50 (D(2) dopamine receptor) was 1000 nM, the Activity (Mus musculus [4]) was 19 and the Activity (Mus musculus [5]) was 6. For the same molecule, the Activity (Mus musculus [6]) was 2, the Activity (Mus musculus [7]) was 26 and the Activity (Mus musculus [8]) was 1. The Activity (Mus musculus [9]) was 1 and the Activity (Mus musculus [10]) was 2.
CN1CCN(C2=Nc3ccc(O)cc3Sc3ccccc32)CC1 showed a No of monkeys [11] of 3, an IC50 (D(2) dopamine receptor) of 49 nM and an Activity (Mus musculus [12]) of 1. For the same molecule, the Activity (Mus musculus [13]) was 18, the Activity (Mus musculus [14]) was 1 and the Activity (Mus musculus [15]) was 13. For the same molecule, the Activity (Mus musculus [16]) was 34, the Activity (Mus musculus [17]) was 3 and the Activity (Mus musculus [18]) was 32. For the same molecule, the Activity (Mus musculus [19]) was 10.
With OCCOCCN1CCN(C2=Nc3ccccc3Cc3sccc32)CC1 the Activity (Mus musculus [20]) was 21 and the Activity (Mus musculus [21]) was 7.
OCCOCCN1CCN(C2=Nc3ccccc3Oc3ccccc32)CC1 gave a % displacement of spiropiperidone [22] of 16%, an Activity (Mus musculus [5]) of 17 and an Activity (Mus musculus [6]) of 11. It also gave an Activity (Mus musculus [23]) of 1 and an Activity (Mus musculus [24]) of 8.
With OCCOCCN1CCN(C2=Nc3cc(Cl)ccc3Cc3sccc32)CC1 the No of monkeys [1] was 1, the % displacement of spiropiperidone [22] was 60% and the Activity (Mus musculus [25]) was 20. For the same molecule, the Activity (Mus musculus [4]) was 1, the Activity (Mus musculus [5]) was 2 and the Activity (Mus musculus [6]) was 3.
Work on CN1CCN(C2=Nc3ccccc3Cc3ccccc32)CC1 [PERLAPINE] yielded an IC50 (D(2) dopamine receptor) of 2700 nM, an Activity (Mus musculus [26]) of 2 and an Activity (Mus musculus [27]) of 20. For the same molecule, the Activity (Mus musculus [28]) was 20, the Activity (Mus musculus [29]) was 16 and the Activity (Mus musculus [12]) was 7. For the same molecule, the Activity (Mus musculus [13]) was 9, the Activity (Mus musculus [14]) was 0 and the Activity (Mus musculus [15]) was 9. It also gave an Activity (Mus musculus [30]) of 24 and an Activity (Mus musculus [31]) of 9.
Work on CN1CCN(C2=Nc3cc(Cl)ccc3Cc3ccccc32)CC1 yielded a % displacement of spiropiperidone [22] of 40%, an Activity (Mus musculus [20]) of 24 and an Activity (Mus musculus [21]) of 25.
Work on OCC1COCC(CN2CCN(C3=Nc4ccccc4Sc4ccccc43)CC2)O1 (configuration not stated) yielded a No of monkeys [32] of 4, a % displacement of spiropiperidone [22] of 4% and an Activity (Mus musculus [14]) of 18. The Activity (Mus musculus [20]) was 7, the Activity (Mus musculus [21]) was 0 and the Activity (Mus musculus [33]) was 0. For the same molecule, the Activity (Mus musculus [34]) was 8 and the Activity (Mus musculus [35]) was 27.
For OCCOCCN1CCN(C2=Nc3cccc(F)c3Sc3ccccc32)CC1, the % displacement of spiropiperidone [22] was 0%, the Activity (Mus musculus [6]) was 22 and the Activity (Mus musculus [24]) was 0.
With COC[C@H](CN1CCN(C2=Nc3ccccc3Sc3ccccc32)CC1)OC the % displacement of spiropiperidone [22] was 10%, the Activity (Mus musculus [20]) was 19 and the Activity (Mus musculus [21]) was 1. It also gave an Activity (Mus musculus [34]) of 3 and an Activity (Mus musculus [35]) of 13.
Work on CN1CCN(C2=Nc3cc(Cl)ccc3Oc3ccccc32)CC1 [ISOLOXAPINE] yielded a % displacement of spiropiperidone [22] of 48%, an Activity (Mus musculus [20]) of 20 and an Activity (Mus musculus [21]) of 14.
